# Results from ChEMBL document CHEMBL1125474, “Comparative molecular field analysis of anticoccidial triazines” (J Med Chem, 1992).
# System: Eimeria tenella
# Assay: Minimum effective concentration for anti-coccidial activity against […] coccidian parasite Eimeria tenella in chicks expressed as mmol/kg of feed
# Type: functional
# Procedure, shortened: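 Chicks kept on feed containing test drug, then challenged with *Eimeria tenella* oocysts. Activity is scored as the degree of lesion control in the ceca of treated, challenged birds. The lowest feed concentration that controls lesions is taken as the MEC. Values are usually reproducible within one 2-fold dilution (±0.3 in log(1/MEC)).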
row,SMILES,Log 1/MEC
1,O=c1cnn(-c2ccc(S(=O)(=O)N3CCOCC3)c(Cl)c2)c(=O)[nH]1,1.09
2,Cc1cc(-n2ncc(=O)[nH]c2=O)cc(Cl)c1S(=O)(=O)N(C)C,0.76
3,O=c1cnn(-c2ccc(S(=O)(=O)N3CCCCC3)c(Cl)c2)c(=O)[nH]1,0.17
4,Cc1cc(-n2ncc(=O)[nH]c2=O)cc(C)c1S(=O)(=O)N1CCOCC1,1.39
5,O=c1cnn(-c2cc(Cl)c(S(=O)(=O)N3CCOCC3)c(Cl)c2)c(=O)[nH]1,1.13
6,O=c1cnn(-c2cccc(Cl)c2)c(=O)[nH]1,0.25
7,O=c1cnn(-c2ccc(S(=O)(=O)N3CCC(O)CC3)c(Cl)c2)c(=O)[nH]1,-0.11
8,Cc1cc(C)cc(-n2ncc(=O)[nH]c2=O)c1,0.86
9,Cc1cc(Cl)cc(-n2ncc(=O)[nH]c2=O)c1,1.2
10,O=c1cnn(-c2ccc(S(=O)(=O)c3ccc(Cl)cc3)cc2)c(=O)[nH]1,1.96
11,Cc1cc(-n2ncc(=O)[nH]c2=O)cc(Cl)c1Sc1ccc(Cl)cc1,3.28
12,CCc1cc(-n2ncc(=O)[nH]c2=O)cc(C)c1Sc1ccc(Cl)cc1,0.79
13,COc1c(Cl)cc(-n2ncc(=O)[nH]c2=O)cc1Cl,0.06
14,O=c1cnn(-c2cc(Cl)c(S(=O)(=O)c3ccc(Cl)cc3)c(Cl)c2)c(=O)[nH]1,2.94
15,Cc1cc(-n2ncc(=O)[nH]c2=O)cc(Cl)c1S(=O)(=O)N1CCSCC1,0.53
16,O=c1cnn(-c2cc(Cl)cc(Cl)c2)c(=O)[nH]1,1.81
17,O=c1cnn(-c2ccccc2)c(=O)[nH]1,-0.42
18,O=c1cnn(-c2ccc(Sc3ccc(Cl)cc3)c(Cl)c2)c(=O)[nH]1,2.26
19,O=c1cnn(-c2ccc(S(=O)(=O)c3ccc(Cl)cc3)c(Cl)c2)c(=O)[nH]1,2.3
20,CS(=O)(=O)c1c(Cl)cc(-n2ncc(=O)[nH]c2=O)cc1Cl,0.13
21,O=c1cnn(-c2cc(Cl)c(Sc3ccc(Cl)cc3)c(Cl)c2)c(=O)[nH]1,3.3
22,O=c1cnn(-c2ccc(S(=O)(=O)c3ccc(Br)cc3)cc2)c(=O)[nH]1,1.71
23,Cc1cc(-n2ncc(=O)[nH]c2=O)cc(C)c1S(=O)(=O)c1ccc(Cl)cc1,2.59

row,SMILES,Log 1/MEC
1,Cc1cc(-n2ncc(=O)[nH]c2=O)cc(C)c1[S+]([O-])c1ccc(Cl)cc1 (stereo not drawn),2.58
2,Cc1cc(-n2ncc(=O)[nH]c2=O)cc(Cl)c1S(=O)(=O)c1ccc(Cl)cc1,1.71
3,O=c1cnn(-c2ccc(S(=O)(=O)c3ccccc3)cc2)c(=O)[nH]1,1.04
4,O=C(c1ccc(Cl)cc1)c1c(Cl)cc(-n2ncc(=O)[nH]c2=O)cc1Cl,2.9
5,CS(=O)(=O)c1ccc(-n2ncc(=O)[nH]c2=O)cc1,-0.27
6,O=c1cnn(-c2ccc([N+](=O)[O-])cc2)c(=O)[nH]1,-0.03
7,O=c1cnn(-c2ccc(Oc3ccccc3)cc2)c(=O)[nH]1,-0.25
8,O=c1cnn(-c2ccc(Oc3ccc(I)cc3)c(Cl)c2)c(=O)[nH]1,1.77
9,CSc1ccc(Oc2ccc(-n3ncc(=O)[nH]c3=O)cc2C)cc1,2.23
10,Cc1cc(-n2ncc(=O)[nH]c2=O)ccc1Oc1ccc(Br)cc1,1.7
11,CSc1ccc(Oc2ccc(-n3ncc(=O)[nH]c3=O)cc2Cl)cc1,1.98
12,CC(=O)c1ccc(Sc2c(C)cc(-n3ncc(=O)[nH]c3=O)cc2Cl)cc1,3.19
13,O=c1cnn(-c2ccc(Cl)c(Cl)c2)c(=O)[nH]1,0.63
14,CC(C)(C)c1ccc(Sc2ccc(-n3ncc(=O)[nH]c3=O)cc2Cl)cc1,0.51
15,O=c1cnn(-c2ccc(Oc3ccc4cc(Br)ccc4c3)c(Cl)c2)c(=O)[nH]1,1.77
16,O=c1cnn(-c2ccc(Sc3ccc4ccccc4c3)c(Cl)c2)c(=O)[nH]1,0.48
17,CSc1ccc(Oc2c(C)cc(-n3ncc(=O)[nH]c3=O)cc2C)cc1,2.25
18,COc1cc(-n2ncc(=O)[nH]c2=O)cc(OC)c1OC,-0.55
19,CC(=O)c1ccc(Oc2c(C)cc(-n3ncc(=O)[nH]c3=O)cc2Cl)cc1,2.27
20,Cc1cc(-n2ncc(=O)[nH]c2=O)ccc1Oc1ccc(Cl)cc1Cl,1.69
21,Cc1cc(-n2ncc(=O)[nH]c2=O)ccc1Oc1ccc(Cl)cc1,0.74
22,O=c1cnn(-c2cccc(C(F)(F)F)c2)c(=O)[nH]1,0.93
23,Cc1cc(-n2ncc(=O)[nH]c2=O)cc(Cl)c1Oc1ccc(Cl)cc1,1.98

row,SMILES,Log 1/MEC
1,CSc1ccc(Oc2c(C)cc(-n3ncc(=O)[nH]c3=O)cc2C)cc1C,2.27
2,Cc1cc(-n2ncc(=O)[nH]c2=O)ccc1Oc1ccc(S(C)(=O)=O)cc1,1.97
3,Cc1cc(-n2ncc(=O)[nH]c2=O)cc(Cl)c1Oc1ccc(C(C)O)cc1 (stereo not drawn),2.27
4,CCN(C)S(=O)(=O)c1ccc(Oc2c(C)cc(-n3ncc(=O)[nH]c3=O)cc2Cl)c(Cl)c1,2.11
5,Cc1cc(-n2ncc(=O)[nH]c2=O)cc(Cl)c1Oc1ccc(S(=O)(=O)NC2CC2)cc1Cl,1.51
6,O=c1cnn(-c2cc(Cl)c(Cc3ccc(Cl)cc3)c(Cl)c2)c(=O)[nH]1,3.18
7,O=c1cnn(-c2ccc(Oc3ccc(Cl)cc3Cl)c(Cl)c2)c(=O)[nH]1,1.71
8,O=c1cnn(-c2ccc(F)c(C(F)(F)F)c2)c(=O)[nH]1,1.26
9,N#Cc1cccc(-n2ncc(=O)[nH]c2=O)c1,0.85
10,O=c1cnn(-c2ccc(Cc3ccc(Cl)cc3)c(Cl)c2)c(=O)[nH]1,1.64
11,COc1cc(OC)cc(-n2ncc(=O)[nH]c2=O)c1,-0.3
12,O=c1cnn(-c2ccc(Br)c(C(F)(F)F)c2)c(=O)[nH]1,1.35
13,O=c1cnn(-c2ccc(C(O)c3ccc(Cl)cc3)c(Cl)c2)c(=O)[nH]1 (stereo not drawn),2.26
14,Cc1cc(-n2ncc(=O)[nH]c2=O)cc(C)c1C(=O)c1ccc(Cl)cc1,1.38
15,Cc1cc(-n2ncc(=O)[nH]c2=O)ccc1C(O)c1ccccc1 (stereo not drawn),1.01
16,C[C@@](C#N)(c1ccc(Cl)cc1)c1c(Cl)cc(-n2ncc(=O)[nH]c2=O)cc1Cl,2.62
17,N#C[C@H](c1ccc(Cl)cc1)c1c(Cl)cc(-n2ncc(=O)[nH]c2=O)cc1Cl,3.61
18,O=c1cnn(-c2ccc(Cl)c(C(F)(F)F)c2)c(=O)[nH]1,1.56
19,O=C1c2ccccc2CSc2cc(-n3ncc(=O)[nH]c3=O)ccc21,1.04
20,O=c1cnn(-c2cc(I)cc(I)c2)c(=O)[nH]1,1.17
21,N#CC(c1ccc(Cl)cc1)c1c(Cl)cc(-n2ncc(=O)[nH]c2=O)cc1Cl (stereo not drawn) [DICLAZURIL],3.61
22,Cc1cc(-n2ncc(=O)[nH]c2=O)cc(C)c1Sc1ccc(Cl)cc1 [TIAZURIL],2.86
